# Assay results: ChEMBL document CHEMBL1143677, “Discovery of 4-aryl-4H-chromenes as a new series of apoptosis inducers using a cell- and caspase-based high-throughput screening assay. 3. Structure-activity relationships of fused rings at the 7,8-positions” (J Med Chem, 2007)
# pEC50, pIC50: −log10 of the molar value.
# Assays:
# NCI-H1299 = experiment: Apoptosis inducing activity in human H1299 cells by caspase activation assay; assay type: functional, cell-based
# Summary of the method: (§1)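 Cell-based caspase activation (apoptosis induction) HTS assay run in T47D breast and H1299 non-small-cell lung cancer cells; EC50 reported as mean ± SEM of three or more experiments.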
# T47D [1] = experiment: Apoptosis inducing activity in human T47D cells by caspase activation assay; assay type: functional, cell-based; summary of the method: as §1
# [2] = Growth inhibition of human H1299 cells after 48 hrs; assay type: functional; conditions: NCI-H1299, 48 h
# Summary of the method: (§2)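 Cells were exposed continuously to compound for 48 h at 37 °C in 96-well format. CellTiter-Glo reagent was added with agitation, then 10-15 min at room temperature before luminescence read-out.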
# T47D [3] = experiment: Growth inhibition of human T47D cells after 48 hrs; assay type: functional; summary of the method: as §2
# Tubulin = experiment: Inhibition of tubulin polymerization; assay type: protein-complex assay, Homo sapiens
pEC50 (NCI-H1299),pEC50 (T47D [1]),GI50 (T47D [3]),SMILES,GI50 [2],pIC50 (Tubulin)
6.85,7.06,–,COc1cccc(C2C(C#N)=C(N)Oc3c2ccc2cc[nH]c32)c1 (stereo not given),–,–
6.37,–,–,N#CC1=C(N)Oc2c(ccc3[nH]ccc23)C1c1ccccc1 (stereo not given),–,–
7.03,7.14,–,COc1cc(C2C(C#N)=C(N)Oc3c2ccc2ccccc32)cc(Br)c1OC (stereo not given),–,–
6.82,7.21,57 nM,COc1cc(C2C(C#N)=C(N)Oc3c2ccc2cnccc32)cc(Br)c1OC (stereo not given),71 nM,–
6.72,6.96,–,N#CC1=C(N)Oc2c(ccc3[nH]ccc23)C1c1cccnc1 (stereo not given),–,–
7.52,7.80,–,COc1cncc(C2C(C#N)=C(N)Oc3c2ccc2[nH]ccc32)c1 (stereo not given),–,–
6.36,6.92,–,COc1cc(C2C(C#N)=C(N)Oc3c2ccc2cnccc32)cc(OC)c1OC (stereo not given),–,–
6.89,7.19,–,COc1cc(C2C(C#N)=C(N)Oc3c2ccc2cnccc32)cc(I)c1OC (stereo not given),–,–
6.54,6.64,–,Cc1cncc(C2C(C#N)=C(N)Oc3c2ccc2cnccc32)c1 (stereo not given),–,–
7.19,7.89,73 nM,Cc1cncc(C2C(C#N)=C(N)Oc3c2ccc2[nH]ccc32)c1 (stereo not given),100 nM,–
7.37,7.37,–,N#CC1=C(N)Oc2c(ccc3[nH]ccc23)C1c1cccc(C#N)c1 (stereo not given),–,–
6.89,6.92,–,N#CC1=C(N)Oc2c(ccc3cc[nH]c23)C1c1cccc(C#N)c1 (stereo not given),–,–
7.18,7.28,–,COc1cccc(C2C(C#N)=C(N)Oc3c2ccc2[nH]ccc32)c1 (stereo not given),–,–
7.02,7.17,–,N#CC1=C(N)Oc2c(ccc3[nH]ccc23)C1c1cccc([N+](=O)[O-])c1 (stereo not given),–,–
6.82,6.92,–,N#CC1=C(N)Oc2c(ccc3cnccc23)C1c1cncc(Br)c1 (stereo not given),–,–
6.89,7.19,–,COc1cc(C2C(C#N)=C(N)Oc3c2ccc2ccccc32)cc(I)c1OC (stereo not given),–,–
7.03,7.54,–,COc1cc(C2C(C#N)=C(N)Oc3c2ccc2cccnc32)cc(Br)c1OC (stereo not given),–,–

# Further lines, the compound ahead of its results:
SMILES,pEC50 (NCI-H1299),pEC50 (T47D [1]),GI50 (T47D [3]),GI50 [2],pIC50 (Tubulin)
COc1cc(OC)cc(C2C(C#N)=C(N)Oc3c2ccc2cc[nH]c32)c1 (stereo not given),7.23,7.51,–,–,–
COc1cc(C2C(C#N)=C(N)Oc3c2ccc2ccccc32)cc(OC)c1OC (stereo not given),7.17,7.57,–,–,–
COc1cc(C2C(C#N)=C(N)Oc3c2ccc2ncccc32)cc(OC)c1OC (stereo not given),7.66,6.80,–,–,–
COc1cc(C2C(C#N)=C(N)Oc3c2ccc2cc[nH]c32)cc(Br)c1OC (stereo not given),7.28,–,9 nM,6 nM,6.05
COc1cc(OC)cc(C2C(C#N)=C(N)Oc3c2ccc2[nH]ccc32)c1 (stereo not given),6.92,7.52,–,–,–
COc1cc(C2C(C#N)=C(N)Oc3c2ccc2cc[nH]c32)cc(OC)c1OC (stereo not given),6.74,7.14,–,–,–
COc1cc(C2C(C#N)=C(N)Oc3c2ccc2c3CCCC2)cc(Br)c1OC (stereo not given),6.28,6.72,–,–,–
COc1cc(C2C(C#N)=C(N)Oc3c2ccc2nc(C)c(C)nc32)cc(Br)c1OC (stereo not given),5.57,5.67,–,–,–
COc1cc(C2C(C#N)=C(N)Oc3c2ccc2[nH]ccc32)cc(Br)c1OC (stereo not given),7.89,–,8 nM,19 nM,6.40
COc1cc(C2C(C#N)=C(N)Oc3c2ccc(N)c3N)cc(Br)c1OC (stereo not given),–,–,150 nM,31 nM,–
COc1cc(C2C(C#N)=C(N)Oc3c2ccc2ncccc32)cc(Br)c1OC (stereo not given),6.85,7.19,–,–,–
COc1cc(C2C(C#N)=C(N)Oc3c2ccc2[nH]ccc32)cc(OC)c1OC (stereo not given),7.11,7.52,–,–,–
COc1cc(C2C(C#N)=C(N)Oc3c2ccc2[nH]ccc32)cc(Br)c1O (stereo not given),7.60,7.89,57 nM,71 nM,–
COc1cc(C2C(C#N)=C(N)Oc3c2ccc2cc[nH]c32)cc(Br)c1O (stereo not given),7.10,7.46,70 nM,70 nM,–
COc1cc(C2C(C#N)=C(N)Oc3c2ccc2nccnc32)cc(Br)c1OC (stereo not given),6.07,6.34,450 nM,550 nM,–
COc1cc(C2C(C#N)=C(N)Oc3c2ccc2[nH]c(C)cc32)cc(Br)c1OC (stereo not given),7.24,–,89 nM,140 nM,–
